Source: PubChem
Rows were chosen to be rich in hits. Some 3.5% of all compounds tested hit in one or more screens of this group.
MrgX1 ag – agonists of human MrgX1 receptor, primary screen, HEK293 cells, Fluo-4 calcium flux; Mas-related G-protein coupled receptor member X1 (Homo sapiens), Q96LB2; B-score at 10 µM; actives 0.44% (n = 310,000); Fluo-4 calcium fluorescence, agonist mode; hits give high values;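 active = calcium response B-score plate-corrected fluorescence ratio at least 3 library SD, with starting fluorescence B-score inside 5 SD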
Target sequence (Q96LB2 whole entry, looked up): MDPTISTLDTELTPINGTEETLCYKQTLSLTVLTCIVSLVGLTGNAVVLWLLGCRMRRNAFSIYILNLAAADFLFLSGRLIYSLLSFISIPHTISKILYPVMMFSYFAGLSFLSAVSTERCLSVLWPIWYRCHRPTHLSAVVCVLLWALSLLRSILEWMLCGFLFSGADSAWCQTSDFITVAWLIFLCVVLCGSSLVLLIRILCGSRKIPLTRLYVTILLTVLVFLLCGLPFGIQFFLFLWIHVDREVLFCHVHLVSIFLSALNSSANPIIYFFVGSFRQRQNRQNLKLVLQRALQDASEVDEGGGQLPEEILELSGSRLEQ
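Material: HEK293 cells stably expressing human MrgX1 receptor | Quantity: 15,000 cells per well | Times: Cells plated overnight, dye loaded 0.5 h 37 °C, 0.5 h room temperature | Measured by: Kinetic Fluo-4 NW fluorescence of intracellular calcium | Control set: Positive and negative controls per plate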
RGS4 act – RGS4 potentiators or activators, primary screen, cell-based, HEK293 M3R inducible RGS4, calcium flux | carbachol calcium flux Fluo4; hits give low values | B-score at 10 µM | actives 0.92% (n = 310,000);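 active = B-score of the integrated calcium signal more than 4 SD below the library mean, with starting fluorescence not abnormally high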;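 note: negative B-score means reduced calcium response which marks RGS4 activation or potentiation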
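System: HEK293 FlpIn-TREx cells, stable M3R, doxycycline-inducible RGS4. Timing: overnight RGS4 induction, 30 min dye load 37 °C, 20 min compound RT. Also added: carbachol, ECmax concentration. Measured by: Fluo4 fluorescence kinetic imaging of calcium. Evaluation: integrated calcium ratio converted to B score.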
MrgX1 antagonist – antagonists of human MrgX1 receptor, primary screen, HEK293 cells, Fluo-4 calcium flux; BAM8-22 antagonism; hits give low values; B-score at 10 µM; actives 1.3% (n = 310,000);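 active = calcium-response B-score plate-corrected more than 3 library SD below zero, starting fluorescence within 5 deviations, no agonist response on first addition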;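 note: peak minus trough fluorescence over baseline after final BAM8-22 challenge near maximal dose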
MrgX1 PAM – positive allosteric modulators of MrgX1, primary screen, HEK293 cells, Fluo-4 calcium flux; FDSS; hits give high values; actives 0.63% (n = 310,000); B-score at 10 µM;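 active = plate-corrected calcium response at least 3 library SD above typical, normal starting fluorescence, not activating the receptor alone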;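 note: compound read alongside a low EC10 to EC30 dose of BAM8-22 agonist; peak minus trough fluorescence over baseline measured at the second addition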
RGS4 inh – RGS4 inhibitors, primary screen, cell-based, HEK293 M3R inducible RGS4, calcium flux | Fluo-4 calcium flux; hits give high values; triggered by carbachol at its EC20 | B-score at 10 µM | actives 0.45% (n = 310,000) | AID 463165, 2010;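 active = B-score, a plate-corrected calcium signal, over three deviations above library mean, with baseline fluorescence within five deviations of library mean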;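 note: RGS4 expression induced by doxycycline in cells with stable M3 receptor; B-score is computed from the integrated fluorescence ratio over baseline after carbachol; higher B-score means a larger calcium signal and so more RGS4 inhibition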
Target sequence (P49798 whole entry, looked up): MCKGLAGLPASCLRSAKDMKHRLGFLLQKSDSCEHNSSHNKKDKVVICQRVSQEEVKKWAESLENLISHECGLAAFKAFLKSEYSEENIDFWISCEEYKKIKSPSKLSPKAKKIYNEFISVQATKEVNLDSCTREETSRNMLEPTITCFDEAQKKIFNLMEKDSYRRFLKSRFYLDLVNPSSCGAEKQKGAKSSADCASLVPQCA
MrgX1 antag conf – MrgX1 receptor antagonists, duplicate retest, confirmation, HEK293 cells, Fluo-4 calcium flux. actives 19% (n = 2,300). shares compounds with MrgX1 antagonist. remaining BAM8-22 calcium response % of control (hits give low values), % at 10 µM. AID 602420, 2012. BAM8-22 calcium flux; hits give low values;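 active = remaining agonist calcium response no higher than 100% minus 3 SD of agonist-only control wells, with starting fluorescence near control levels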;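 note: agonist BAM8-22 given at a near maximal EC90 to ECmax level; peak minus minimum fluorescence divided by baseline after agonist addition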
HEK293 Ca flux – nonspecific calcium signal in parental HEK293, confirmation, counter-screen for MrgX1 antagonist project, parental HEK293 cells, Fluo-4 calcium flux. shares compounds with MrgX1 antagonist. Fluo-4 calcium fluorescence, FDSS. fluorescence ratio F(max-min)/F0 at 10 µM. actives 2% (n = 4,000). AID 624111, 2012;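 active = duplicate-averaged calcium fluorescence ratio at least three times the standard deviation of buffer wells, a nonspecific response in parental cells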
HEK293 Ca counter – calcium response in parental HEK293 cells, primary screen, counter-screen for MrgX1 allosteric activator project, cell-based, Fluo-4 calcium flux, duplicate; shares compounds with MrgX1 antagonist; Fluo-4 fluorescence ratio; hits give high values; fluorescence ratio F(max-min)/F0 at 10 µM; actives 0.4% (n = 4,000); AID 624114, 2012;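 active = calcium fluorescence ratio, averaged over duplicates, at least 3 SD of the buffer-well ratio, meaning a nonspecific response in receptor-free cells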;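 note: untransfected parental HEK293 lacking MrgX1 used as counterscreen for MrgX1 allosteric activators; fluorescence change taken during the second addition on a kinetic imager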
HEK293 Ca cntr2 – calcium response in parental HEK293 cells, primary screen, counter-screen for MrgX1 agonist project, cell-based, Fluo-4 calcium flux, duplicate, agonist mode; shares compounds with MrgX1 antagonist; Fluo-4 calcium fluorescence (FDSS); hits give high values; fluorescence ratio F(max-min)/F0 at 10 µM; actives 8.7% (n = 4,000);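 active = calcium fluorescence ratio at least three times the spread of buffer wells, meaning a non-specific response in parental cells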
Active calls of the source: *; i = inactive; x = no result shown.

SMILES	MrgX1 ag	RGS4 act	MrgX1 antagonist	MrgX1 PAM	RGS4 inh	MrgX1 antag conf	HEK293 Ca flux	HEK293 Ca counter	HEK293 Ca cntr2
COc1ccc(N2CCN(C(=O)C3CCCN3S(=O)(=O)c3cccc4nsnc34)CC2)cc1 (stereo unspecified)	i	i	i	i	i	x	x	x	x
Cc1cccc(NC(=S)Nc2c(C)n(C)n(-c3ccccc3)c2=O)c1C	i	i	-18*	i	i	i	i	i	i
Cc1ccc(C)c(NC(=O)C2CC=CCC2C(=O)O)c1 (stereo unspecified)	i	i	i	i	i	x	x	x	x
Cc1sc2ccccc2[n+]1CC(=O)c1ccccc1	i	i	i	i	i	x	x	x	x
CCN(CC)c1ccc(/C=C/c2cc(-c3ccccc3)c3ccccc3n2)cc1	i	i	-15*	i	i	i	0.065*	i	i
Cc1ccccc1N/N=C/c1sc(=O)n(Cc2cccc(C(=O)O)c2)c1Cl	i	i	i	i	i	x	x	x	x
Cc1cc(C)c(C(=O)COC(=O)C2CCN(c3ccc(C(F)(F)F)cn3)CC2)cc1C	i	i	i	i	i	x	x	x	x
CCN1CCN(C(=O)C2CCN(Cc3cc(Cl)ccc3O)CC2)CC1	i	i	-7.7*	i	i	i	i	i	i
CC(C)(C)C(=O)Nc1sc2c(c1C#N)CCN(Cc1ccccc1)C2	i	i	-5.1*	i	i	i	i	i	i
COc1ccccc1OCC(=O)Nc1ccc(S(=O)(=O)NC(C)=O)cc1	i	i	-6.7*	i	i	i	i	i	i
O=C(Cn1c(NCCO)nc2ccccc21)NCC1CCCO1 (stereo unspecified)	i	i	-4.7*	i	i	i	i	i	i
COc1cc(/C=N/NC(=O)c2ccc(Cl)c(S(N)(=O)=O)c2)ccc1OCC(N)=O	i	i	i	i	i	x	x	x	x
COCCNC(=O)C1CC2Cn3c(nc4cc(Cl)c(Cl)cc43)C2N1C (stereo unspecified)	i	i	-5.5*	i	i	i	i	i	i
O=C(Nc1ccccc1Oc1cccnc1)C1CCCN(C/C=C/c2ccccc2)C1 (stereo unspecified)	i	i	i	i	i	x	x	x	x
CCOc1ccc(NC(=O)CS(=O)(=O)c2cn(C)c3ccccc23)cc1	i	i	-8*	i	i	i	i	i	i
COc1cc(Cl)c(C)cc1NC(=S)NN	i	i	i	i	i	x	x	x	x
CC1(C)CC(=O)C2=C(C1)N(c1ccc(F)cc1)C(=O)CC2c1ccsc1 (stereo unspecified)	i	i	-5.1*	i	i	i	i	i	i
Cc1cc(-c2nnnn2-c2cc(Cl)cc(Cl)c2)no1	i	i	i	i	i	x	x	x	x
COCc1cc(=O)[nH]c(=S)[nH]1	i	i	-7.1*	i	i	i	i	i	i
CCOc1ccccc1NC(=O)c1ccc2nc[nH]c2c1	i	i	i	i	i	x	x	x	x
COCCN(C(=O)COC(=O)/C=C/c1cccs1)c1c(N)n(Cc2ccccc2)c(=O)[nH]c1=O	i	i	-12*	i	i	69%*	i	i	i
COc1ccc(N2CCN(CC(=O)Nc3cccc(S(=O)(=O)N4CCOCC4)c3)CC2)cc1	i	i	i	i	i	x	x	x	x
COc1cc(OC)c(S(=O)(=O)Nc2ccc(C)cn2)cc1NC(C)=O	i	i	i	i	i	x	x	x	x
CCOC(=O)c1c(-c2ccc(C)cc2)csc1NC1=NS(=O)(=O)c2ccccc21	i	i	-6.8*	i	i	i	i	i	i
CC1(C)C(C#N)=C(N)OC2=C1C(=O)CCC2	i	i	-5.7*	i	i	i	i	i	i
SMILES	MrgX1 ag	RGS4 act	MrgX1 antagonist	MrgX1 PAM	RGS4 inh	MrgX1 antag conf	HEK293 Ca flux	HEK293 Ca counter	HEK293 Ca cntr2
O=C(O)CCCC(=O)Nc1ccccc1C(=O)O	i	i	-6.4*	i	i	i	i	i	i
CC1Oc2ccccc2C(=O)N(CC(=O)c2ccc3c(c2)OCCO3)C1=O (stereo unspecified)	i	i	i	i	i	x	x	x	x
Cc1cc(=O)n2nc(N3CCCC3C(=O)Nc3ccc(C(C)C)cc3)sc2n1 (stereo unspecified)	i	i	i	i	i	x	x	x	x
Nc1nc(NCCCN2CCOCC2)nc(NCc2ccccc2)c1[N+](=O)[O-]	i	i	i	i	i	x	x	x	x
CCNC(=O)COC(=O)/C=C/c1ccccc1[N+](=O)[O-]	i	i	i	i	i	x	x	x	x
COc1cccc2cc(C(=O)C3=C(O)C(=O)N(c4cc(C)on4)C3c3cccs3)oc12 (stereo unspecified)	i	i	-5.1*	i	i	i	i	i	i
O=C1CCC(=O)N1CN(C(=O)c1ccco1)c1ccccc1	i	i	-6.6*	i	i	i	i	i	i
COc1ccc2[nH]c(=O)c(CN(c3ccc(C)c(C)c3)S(C)(=O)=O)cc2c1	i	i	-4.5*	i	i	i	i	i	i
Cc1ccc2c(c1)cc(CN(Cc1ccc3c(c1)OCO3)S(=O)(=O)c1ccccc1)c1nnnn12	i	i	-4.5*	i	i	i	i	i	i
COc1cc(NC(=O)C2COc3ccccc3O2)c(OC)cc1Cl (stereo unspecified)	i	i	i	i	i	x	x	x	x
CCN(CC(=O)NC(C)(C)C)Cc1cc(=O)n2c(-c3ccccc3)csc2n1	i	i	-4.7*	i	i	i	i	i	i
